Test results: publication PMC2606940 (The Journal of General Physiology, 2009)
Residue numbers refer to the chain shown, from its start. Where two headings read alike, the source gives them in different places.

Tests used:
Type in all cases: cell-based
[1] = molecular target: T1, CLC-0 E166C mutant (E127/K519) (Torpedo marmorata, UniProt P21564, C212S/E166C); conditions: for IC50: read-out: Apparent affinity (K1/2)
T1 sequence (P21564 1-805 E166C/C212S): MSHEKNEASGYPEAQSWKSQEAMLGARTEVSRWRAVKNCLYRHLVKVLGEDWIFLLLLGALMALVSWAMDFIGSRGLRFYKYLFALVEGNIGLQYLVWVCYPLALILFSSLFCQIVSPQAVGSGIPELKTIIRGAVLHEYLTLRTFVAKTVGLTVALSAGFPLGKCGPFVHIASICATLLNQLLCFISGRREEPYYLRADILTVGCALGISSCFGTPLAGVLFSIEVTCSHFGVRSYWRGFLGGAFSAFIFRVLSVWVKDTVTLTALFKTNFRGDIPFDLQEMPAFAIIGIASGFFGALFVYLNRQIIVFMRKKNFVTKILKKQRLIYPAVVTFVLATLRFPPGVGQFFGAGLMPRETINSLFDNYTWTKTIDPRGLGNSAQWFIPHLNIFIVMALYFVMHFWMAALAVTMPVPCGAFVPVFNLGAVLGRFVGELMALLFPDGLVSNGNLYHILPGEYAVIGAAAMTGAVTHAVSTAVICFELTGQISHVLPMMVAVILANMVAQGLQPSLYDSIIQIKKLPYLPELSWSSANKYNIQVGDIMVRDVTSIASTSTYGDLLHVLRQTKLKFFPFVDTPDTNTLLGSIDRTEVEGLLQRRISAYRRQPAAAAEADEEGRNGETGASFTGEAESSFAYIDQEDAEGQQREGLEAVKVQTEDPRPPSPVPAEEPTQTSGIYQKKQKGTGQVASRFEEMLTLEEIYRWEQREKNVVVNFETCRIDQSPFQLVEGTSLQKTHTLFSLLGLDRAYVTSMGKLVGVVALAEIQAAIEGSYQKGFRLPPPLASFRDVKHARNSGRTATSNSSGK
Outline: (§1)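 CLC-0 mutants in the C212S background were transfected into HEK293 cells with lipofectamine and recorded 1–3 d later as excised inside-out patches. Both sides held 130 mM NaCl, 5 mM MgCl2, 10 mM HEPES and 1 mM EGTA, pH 7.4. CPA was perfused continuously onto the cytoplasmic face. Steady-state current over the last 10 ms was normalized to bracketing blocker-free controls and fitted to a Langmuir function for K1/2. Values are mean ± SEM of ~4–6 patches.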

[2] = molecular target: T2, CLC-0 E166H mutant (Torpedo marmorata, UniProt P21564, C212S/E166H); conditions: read-out: Apparent affinity (K1/2)
T2 sequence (P21564 1-805 E166H/C212S): T1 sequence (P21564 1-805 E166C/C212S) with C166H
Outline: as §1

[3] = molecular target: T3, CLC-0 E166N mutant (Torpedo marmorata, UniProt P21564, C212S/E166N); conditions: read-out: Apparent affinity (K1/2)
T3 sequence (P21564 1-805 E166N/C212S): T1 sequence (P21564 1-805 E166C/C212S) with C166N
Outline: as §1

Row | Compound | IC50 ([1]; −40 mV) | IC50 ([1]; −60 mV) | IC50 ([1]; −80 mV) | IC50 ([1]; −100 mV) | IC50 ([1]; −120 mV) | IC50 ([1]; −140 mV) | IC50 ([1]; −160 mV) | IC50 ([2]; −80 mV) | IC50 ([2]; −100 mV) | IC50 ([2]; −120 mV) | IC50 ([2]; −140 mV) | IC50 ([2]; −160 mV) | IC50 ([3]; −40 mV) | IC50 ([3]; −60 mV) | IC50 ([3]; −80 mV) | IC50 ([3]; −100 mV) | IC50 ([3]; −120 mV) | IC50 ([3]; −140 mV) | IC50 ([3]; −160 mV) | also measured
1 | O=C(O)COc1ccc(Cl)cc1 [CPA, p-chlorophenoxy acetate] | 581 ± 94 µM | 349 ± 15 µM | 186 ± 7 µM | 104 ± 3 µM | 61 ± 2 µM | 38 ± 1 µM | 26 ± 1 µM | 2870 ± 150 µM | 1450 ± 110 µM | 740 ± 80 µM | 390 ± 50 µM | 210 ± 40 µM | 9750 ± 570 µM | 5780 ± 220 µM | 3270 ± 90 µM | 1850 ± 40 µM | 1060 ± 20 µM | 620 ± 20 µM | 380 ± 10 µM | block of current ([1]; 0.3 mM CPA, −160 mV): > 90%; apparent koff ([1]; −160 mV): 17.2 s⁻¹; apparent kon ([1]; −160 mV): 630000 M⁻¹ s⁻¹; IC50 ([2]; −40 mV): 12400 ± 520 µM; IC50 ([2]; −60 mV): 5860 ± 260 µM
2 | CCCCCCCC(=O)O [octanoate] | 88.5 ± 17.1 µM | 43.1 ± 6.4 µM | 20.7 ± 3.4 µM | 10.2 ± 1.8 µM | 5.6 ± 1.1 µM | 3.5 ± 0.8 µM | 2 ± 0.5 µM | 29600 ± 1300 µM | 18400 ± 810 µM | 11500 ± 570 µM | 7020 ± 400 µM | 4570 ± 280 µM | 4930 ± 180 µM | 2550 ± 47 µM | 1340 ± 29 µM | 694 ± 18 µM | 380 ± 9 µM | 212 ± 4 µM | 125 ± 2 µM | 
